Experimental data collected from several papers.
Compare with care: the assays were run in different laboratories.
Target: G protein-coupled receptor kinase 4 (GRK4, Homo sapiens, UniProt P32298)

observed | method | concentration | remaining binding [%] | SMILES
cell-free assay | competition with immobilised ligand | 1 µM | 72.1 | COc1cccc(CNC(=O)c2nc3scc(COCc4ccc(C(=O)O)cc4)c3c(=O)[nH]2)c1
binding | competition with immobilised ligand | 0.1 µM | 59 | C[C@@H](c1ccc(-n2cnc3c(N)ncnc32)cc1)N1CCc2nn(C)c(Cc3ccccc3)c2C1=O
binding | – | 1 µM | 72 | CN(c1nccc(-c2cnn3ncccc23)n1)C1CC1
binding | competition with immobilised ligand | 1 µM | 100 | O=C(Nc1c[nH]nc1C(=O)NC1CCNCC1)c1cc(F)cc(F)c1
binding | competition with immobilised ligand | 1 µM | 0.4 | O=C(c1ccc(Nc2nccc(-c3cc4ccccc4s3)n2)cc1)N1CCC(N2CCCC2)CC1
binding | competition with immobilised ligand | 1 µM | 100 | COc1cnc(Nc2cccc(S(N)(=O)=O)c2)nc1N1CCN(c2ccccc2)C(=O)C1
cell-free assay | competition with immobilised ligand | 1 µM | 100 | CCCCN(CCCC)C(=O)CN1C[C@H](c2cc(OC)c3c(c2)OCO3)[C@@H](C(=O)O)[C@@H]1CC(C)(C)CCC
binding | competition with immobilised ligand | 1 µM | 100 | COc1cnc(Nc2cccc(S(N)(=O)=O)c2)nc1N1CCN(c2ccccc2)CC1
binding | – | 1 µM | 75 | N[C@H]1CCN(c2nccc(-c3cnn4ncccc34)n2)C1
cell-free assay | competition with immobilised ligand | 1 µM | 100 | O=C(Nc1cccnn1)N1CC(C/C=C/c2cncc(Oc3ccc(C(F)(F)F)cn3)n2)C1
binding | competition with immobilised ligand | 1 µM | 2.7 | O=C(NCCCN1CCOCC1)c1ccc(Nc2ncc(Cl)c(-c3ccc(Cl)s3)n2)cc1
binding | – | 1 µM | 54 | C[C@H]1CCN(c2nccc(-c3cnn4ncccc34)n2)C1
binding | competition with immobilised ligand | 10 µM | 56 | c1cncc(-c2cccc(Nc3nccc(NC4CCCCC4)n3)c2)c1
cell-free assay | competition with immobilised ligand | 1 µM | 100 | C[C@@]1(Cc2ccc(C#N)cc2)C(=O)N(c2cc(Cl)cc(Cl)c2)c2ncc(C(=O)NC3(c4nc(C5CCC5)no4)CC3)n21
binding | – | 1 µM | 75 | CC1CCCN1c1nccc(-c2cnn3ncccc23)n1 (stereo not drawn)
cell-free assay | competition with immobilised ligand | 5 µM | 99 | COc1ncc2cc3ccccc3nc2c1C#N
cell-free assay | competition with immobilised ligand | 1 µM | 67 | COc1ccc2c(O[C@@H]3C[C@H]4C(=O)N[C@]5(C(=O)O)CC5/C=C\CCCCC[C@H](NC(=O)OC5CCCC5)C(=O)N4C3)cc(-c3csc(NC(=O)C(C)C)n3)nc2c1C (stereo partly drawn)
binding | – | 1 µM | 55 | Cc1cnn2ncc(-c3ccnc(N(C)C)n3)c2c1
cell-free assay | competition with immobilised ligand | 1 µM | 86 | CN(C)C(=O)Cn1cc(-c2nc([C@@](C)(c3ccc(-c4cnc(N)nc4)cc3)C3CC3)no2)cn1
binding | – | 1 µM | 88 | CN(C)c1nccc(-c2cnc3ncccn23)n1
binding | competition with immobilised ligand | 1 µM | 1.1 | O=C(c1ccc(Nc2ncc(Cl)c(-c3ccc(Cl)s3)n2)cc1)N1CCC(N2CCCC2)CC1
